These results are taken from ChEMBL document CHEMBL1121715, “New antiarrhythmic agents. 4. 1'-(Aminoalkyl)-1,2,3,4-tetrahydronaphthalene-1-spiro-3'-pyrrolidine-2',5'-dione derivatives” (J Med Chem, 1981).

For data set [1], the system named is Mus musculus. The data set can be described thus: Protection against chloroform induced arrhythmias in mice after subcutaneous administration at 100 mg/kg dose. It counts as functional. The method, boiled down: (§1)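 Groups of 10 unanesthetized mice got sc injection of drug in 0.9% saline. After 20 min observation they were placed one by one in chloroform-vapor-saturated air. When breathing stopped, the thorax was opened and the heart inspected by eye; coordinated ventricular contractions counted as protected.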

The species entered for data set [2] is Canis familiaris. The data set can be described thus: Blood level was measured in […] at 0.004 dose. It counts as functional, Canis lupus familiaris.
The species entered for data set [3] is Mus musculus. The data set can be described thus: Percentage toxicity measured as loss of righting reflex. The class given is organism-based. Particulars: in vivo. The procedure, abridged: (§2)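 Mice (groups of 10) were dosed sc with drug in 0.9% saline and watched for 20 min for overt toxicity (ataxia, convulsions, loss of righting reflex, death) before chloroform exposure.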

Data set [4] concerns Canis familiaris. The data set can be described thus: % ectopic beats was measured in anesthetized dog at 0.014 dose. Particulars: in the assay text read “unanesthetized” for “anesthetized”. The class given is functional, Canis lupus familiaris, Heart. The procedure, abridged: (§3)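 Adult female dogs (6.7–14.5 kg) had the left anterior descending coronary artery ligated in two stages the day before testing. Dogs were unanesthetized. Ectopic beats (% of ventricular rate) and mean arterial pressure were read at maximal antiarrhythmic effect against the cumulative dose.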

A short description of data set [5]: Volume of distribution was measured at given dose of 25 umol/kg. It counts as ADME, organism-based. Particulars: in vivo. The method, boiled down: (§4)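 In dogs given iv infusions, blood samples were alkaline-extracted (pH 10.3) into methylene chloride and derivatized with heptafluorobutyrylimidazole. Concentrations were measured by GC-FID against an internal standard using standard curves. Clearance was total dose ÷ blood-level AUC (zero to infinity), and volume of distribution was clearance ÷ elimination rate constant.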

Data set [6] is filed under the species Canis familiaris. Kind of data set: (§5) Total dose of the compound. It counts as functional, Canis lupus familiaris. The procedure, abridged: (§6)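 Adult female dogs (6.7–14.5 kg) had two-stage ligation of the left anterior descending coronary artery the day before testing. After control ventricular rate, % ectopic beats and mean arterial pressure were recorded, the drug (HCl salt, isotonic solution) was infused iv without anesthesia at 0.1, 0.5 or 1.0 (mg/kg)/min, mostly 0.5. Infusion continued until the arrhythmia was abolished or cardiovascular/CNS toxicity appeared. Cumulative dose is given in mmol/kg; toxicity included convulsion and P-R prolongation ≥25%.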

In data set [7] the test system is Canis familiaris. Kind of data set: Ventricular rate was measured in anesthetized dog at 0.004 dose. Particulars: in the assay text read “unanesthetized dog” for “anesthetized dog”. The class given is functional, Canis lupus familiaris, Heart. The procedure, abridged:
as §6

Data set [8] relates to Canis familiaris. The data set can be described thus: % ectopic beats was measured in anesthetized dog at 0.028 dose. Particulars: in the assay text read “unanesthetized” for “anesthetized”. The class given is functional, Canis lupus familiaris, Heart. The procedure, abridged:
as §3

For data set [9], the system named is Canis familiaris. The data set can be described thus: MABP value was measured in anesthetized dog at given dose. The class given is functional, Canis lupus familiaris.
Data set [10] relates to Mus musculus. The data set can be described thus: Protection against chloroform induced arrhythmias was measured in mice after sc administration at given dose. The class given is functional. The procedure, abridged:
as §1

The nature of data set [11]: Total body clearance was measured at given dose. The class given is ADME. The procedure, abridged:
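Blood levels came from the iv-infused dogs, measured by GC-FID after methylene chloride extraction and heptafluorobutyryl derivatization with an internal standard. Total body clearance was total dose divided by the blood-level AUC (zero to infinity); volume of distribution was clearance divided by the elimination rate constant.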

The species named for data set [12] is Mus musculus. The data set can be described thus: Percentage toxicity measured as ataxia. It counts as organism-based. Particulars: in vivo. The method, boiled down: as §2
The subject of data set [13] is Canis familiaris. Kind of data set: Ventricular rate was measured in anesthetized dog at 0.014 dose. Particulars: in the assay text read “unanesthetized dog” for “anesthetized dog”. It counts as functional, Canis lupus familiaris, Heart. The procedure, abridged:
as §6

Data set [14] is filed under the species Canis familiaris. The description is as §5. The class given is functional, Canis lupus familiaris. The procedure, abridged:
as §6
This is another data set of the same source.

Data set [15] concerns Canis familiaris. The data set can be described thus: % ectopic beats was measured in unanesthetized dog at 0.004 dose.
Data set [16] can be described thus: Maximal concentration in dogs after 29 umol/kg intravenous dose. Particulars: dog, in vivo.
Data set [17] can be described thus: Volume of distribution was measured at given dose of 29 umol/kg. It counts as ADME, organism-based. Particulars: in vivo. The method, boiled down:
as §4

Data set [18] in a line: Percentage toxicity measured as death of mice. The class given is organism-based. Also noted: concentration or dose not given beside the values. Particulars: mouse, in vivo; read-out: Death.
The species entered for data set [19] is Mus musculus. The data set can be described thus: Percentage toxicity measured as convulsions. The class given is organism-based. Particulars: in vivo. The procedure, abridged:
as §2

Data set [20] can be described thus: Maximal concentration in dogs after intravenous administration. Particulars: dog, in vivo.
Data set [21] concerns Canis familiaris. The data set can be described thus: Blood level was measured in anesthetized dog at 0.014 dose. The class given is functional, Canis lupus familiaris.
The species entered for data set [22] is Canis familiaris. Kind of data set: Ventricular rate was measured in […] at 0.028 dose. The class given is functional, Canis lupus familiaris, Heart. The procedure, abridged:
as §6

Data set [23] has as its system Mus musculus. The data set can be described thus: Protection against chloroform induced arrhythmias was measured in mice after sc administration at given dose. It counts as functional. Particulars: Mus musculus, sc; read-out: ED50. The procedure, abridged:
as §1

Data set [24] relates to Canis familiaris. The data set can be described thus: Ventricular rate was measured in anesthetized dog at 0.21+/-0.19 dose. The class given is functional, Canis lupus familiaris, Heart. Particulars: in the assay text read “unanesthetized” for “anesthetized”. The method, boiled down:
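Adult female dogs (6.7–14.5 kg) had ventricular arrhythmias from two-stage ligation of the left anterior descending coronary artery the day before. Ventricular rate (bpm) was read at maximal antiarrhythmic effect against cumulative dose.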

Data set [25] relates to Canis familiaris. Kind of data set: % ectopic beats was measured in anesthetized dog at 0.21+/-0.19 dose; 4+/-3. The class given is functional, Canis lupus familiaris, Heart.
Data set [26] deals with Mus musculus. The data set can be described thus: Ataxia was measured in mice after sc administration at given dose. It counts as functional. The method, boiled down: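 Mice in groups of 10 received drug sc in 0.9% saline and were watched 20 min for overt toxicity before chloroform exposure. At least three doses were given.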
The species named for data set [27] is Canis familiaris. The data set can be described thus: The dose at which toxicity was measured. The class given is organism-based, Canis lupus familiaris. Particulars: dog, in vivo. The procedure, abridged:
as §6

Data set [28] has as its system Canis familiaris. The data set can be described thus: MABP value was measured in anesthetized dog at 0.21+/-0.19 dose. It counts as functional, Canis lupus familiaris.

SMILES strings stand for the structures. Where “and” joins values, the source holds several entries; their conditions need not be identical. Equal values may be shown once.

Usually Vd stands for a proportionality between amount in the body and measured concentration, not a real space. Usually ED50 stands for the dose at which the effect has come halfway, by size or by number of responders. One may read the clearance as the volume of plasma or blood freed of the substance per unit of time. In general, Cmax refers to the maximum level reached in the sampled fluid or tissue. In the data set on Mus musculus [1], `CCN(CC)CCCN1C(=O)CC2(CCCc3ccc(O)cc32)C1=O` (centres undefined) yielded a Protection of 80%. The Blood level in the data set filed under Canis familiaris [2] came out at 0.019 uM ml-1; in the data set with Canis familiaris [21], 0.01 uM ml-1. For the same molecule, the “Loss of righting reflex” value in the data set filed under Mus musculus [3] was 0%. The Etopic beats in the data set with Canis familiaris [4] turned out to be 0%; with Canis familiaris [8], 6%. Besides, the figures for the Vd in [5] and in data set [17] were 1.58 L/kg and 1.6 L/kg, respectively. Besides, the figures for the Dose in the data set listed under Canis familiaris [6] and in the data set listed under Canis familiaris [14] were 29 µM/kg and 25 µM/kg, respectively. For the same molecule, the Ventricular rate is listed as 168 beats min-1 in the data set on Canis familiaris [7], 150 beats min-1 with Canis familiaris [13] and 153 beats min-1 in the data set listed under Canis familiaris [22]. Moreover, the MABP with Canis familiaris [9] was 85 mmHg and 125 mmHg. Further, in the data set with Mus musculus [10], the 50% effective dose (ED50) was determined as 90 µmol/kg. Besides, the ClB in data set [11] was 6.06 mL/min/kg. The same molecule returned a clearance in data set [11] (ClB) of 3.81 mL/min/kg. The Ataxia in the data set listed under Mus musculus [12] worked out at 0%. Further, in the data set on Canis familiaris [15], the Ectopic beats came to 3%. For the same molecule, the Cmax in [16] is 15 µM; in data set [20], 31 µM. Besides, in data set [18], the mortality was found to be 0%. In the data set filed under Mus musculus [19], this molecule yielded a Convulsion of 0%.

In the data set with Mus musculus [1], `CCN(CC)CC(=O)Nc1c(C)cccc1C` [LIDOCAINE] returned a Protection of 100%. In addition, the ED50 in the data set on Mus musculus [23] came to 260 µmol/kg; in the data set with Mus musculus [26], 180 µmol/kg. Moreover, in the data set listed under Mus musculus [3], the “Loss of righting reflex” value was 100%. In the data set with Canis familiaris [24], the Ventricular rate was 133 beats min-1. Further, in the data set on Canis familiaris [25], the Etopic beats is 4%. This molecule displayed an Ataxia in the data set filed under Mus musculus [12] of 100%. The mortality in [18] is 0%. Also, the Cumulative dose in the data set listed under Canis familiaris [27] was found to be 0.27. Besides, the Convulsion in the data set listed under Mus musculus [19] is given as 100%. This molecule also registered an MABP with Canis familiaris [28] of 101 mmHg.
